Bioassay records as filed in PubChem BioAssay.
STK33 inh = inhibitors of purified STK33 kinase, primary screen, biochemical, ADP-Glo luminescence, homogeneous, cell-free | 320,000 compounds, 0.073% hits | AID 2661, 2010 | inhibition, % at 10 µM | MBP phosphorylation;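 active = inhibition at or above 25%, using the most active replicate where run in duplicate; inactive = inhibition below 25%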
GSK3B inh = human GSK3beta kinase inhibitors, primary screen, biochemical, cell-free homogeneous, HTS | 300,000 compounds, 0.038% hits | activity score (negative = inhibition), % at 10 µM | GST-GSK3beta kinase, ADP-Glo luminescence, 60 min; active compounds read low | AID 2097, 2009 | Glycogen synthase kinase-3 beta (Homo sapiens), P49841;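 active = more than half of replicate wells score below -50%, meaning over 50% inhibition versus plate controls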;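 also: 0% = median DMSO wells and -100% = median GW8510 positive control wells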
Target sequence (P49841 whole entry, looked up): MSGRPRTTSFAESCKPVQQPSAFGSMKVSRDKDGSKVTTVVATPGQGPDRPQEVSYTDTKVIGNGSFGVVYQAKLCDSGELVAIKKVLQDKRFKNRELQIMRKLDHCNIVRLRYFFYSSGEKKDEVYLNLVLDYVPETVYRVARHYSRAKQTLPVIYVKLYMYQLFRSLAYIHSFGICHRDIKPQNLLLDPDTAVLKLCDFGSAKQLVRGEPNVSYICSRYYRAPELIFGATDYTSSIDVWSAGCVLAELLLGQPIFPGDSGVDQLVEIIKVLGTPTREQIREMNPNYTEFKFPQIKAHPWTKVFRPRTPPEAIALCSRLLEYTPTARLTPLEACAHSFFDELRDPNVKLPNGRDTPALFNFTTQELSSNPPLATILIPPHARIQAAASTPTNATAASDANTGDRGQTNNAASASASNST
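Test system: GST-tagged human GSK3beta kinase, cell-free; evaluation: activity score scaled between in-plate DMSO and GW8510 controls; measured by: ADP-Glo luminescence; incubation: 60 min reaction, RT; benchmarks: DMSO and 20 µM GW8510; reagent: peptide substrate plus 25 µM ATP (final); medium: Tris/MgCl2 kinase buffer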
GSK3A inh = blockers of GSK3A enzyme activity – biochemical, luminescence, cell-free homogeneous, HTS, primary screen | Glycogen synthase kinase-3 alpha (Homo sapiens), P49840 | GSK-3 alpha kinase, ADP-Glo luminescence, 60 min | inhibition, % at 10 µM | 320,000 compounds, 0.1% hits | AID 2650, 2010;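 active = more than half of replicates show inhibition above 20%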;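 also: GST-tagged GSK-3 alpha with peptide substrate and 25 µM ATP; 0% = DMSO neutral wells and 100% = GW8510 positive control wells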
DYRK1A inh = rat Dyrk1A kinase inhibitors, primary screen, biochemical, single point, plate reader | 310,000 compounds, 0.43% hits | AID 504441, 2011 | ADP-Glo luminescence, NFATc1 peptide | inhibition, % at 12.5 µM; in the data active = inhibition above about 50%;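 also: plate controls were vehicle with enzyme for no effect and no enzyme for full effect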
ADP-Glo artifact = ADP-Glo luciferase interference without Dyrk1A, dose response, artefact control for Dyrk1A inhibitor project, biochemical, luminescence, cherry-pick, set 02; shares compounds with DYRK1A inh; ADP-Glo luciferase artifact assay, no Dyrk1A; AC50, µM (highest dose often 12 µM), for inactives: top-dose activity change, negative = inhibition; 1,300 tested, under 10 active; AID 588348, 2011;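 active = fitted half-maximal dose AC50 no more than ten times the top valid tested dose, with luminescence dropping as dose rises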
Active calls of the source: *; x = no result shown. The full list was thinned out, with hits kept by preference.

SMILES	STK33 inh	GSK3B inh	GSK3A inh	DYRK1A inh	ADP-Glo artifact
CCOC(=O)C1=C(C)NC2=C(C(=O)CCC2)C1c1cccs1 (configuration not stated)	2	0	-3	3	x
CC[N+](C)(C)CCN(Cc1ccc(Cl)cc1)c1ccccn1	-1	7	0	-2	x
Cc1ccc(CCNC(=O)C2CCN(S(=O)(=O)c3cccc4nonc34)CC2)cc1	-2	14	-1	57*	11%
O=C(CCNS(=O)(=O)c1cccc(C(F)(F)F)c1)NC1CC1	-1	x	-2	4	x
COc1ccc(-c2cc(=O)[nH][nH]2)cc1	1	-6	1	63*	8%
COc1cccc(OCCOc2ccc(/C=C3/SC(=S)NC3=O)cc2)c1	0	-21	-2	5	x
O=C(Nc1nc(-c2ccc3c(c2)OCCO3)cs1)c1ccco1	1	-2	1	73*	6%
N=C1S/C(=C\c2ccc(O)cc2)C(=O)N1c1ccc(F)cc1	2	-2	-5	78*	14%
Cc1c(NC(=O)c2ccc(NC(=O)C3CC3)cc2)cccc1C(=O)O	-1	5	-1	-9	x
CCOc1ccc(/C=C2\SC(=S)N(C)C2=O)cc1OC	-1	-3	0	x	x
O=C(NCc1ccco1)c1sc2cc(Cl)ccc2c1Cl	1	-4	-1	28	x
COc1ccc2c(C#N)c3ccccn3c2c1	3	-1	7	72*	9%
O=C(Nc1ccc(Cl)c(Cl)c1)OCc1cnc(Cl)s1	x	1	x	59*	7%
Oc1ccc(/C=N/n2c(C3CCCCC3)n[nH]c2=S)c(O)c1	12	-10	20	83*	9%
O=C1C=C(c2ccc3c(c2)OCO3)CCC1	0	-14	-2	66*	9%
O=C1NC(=S)SC1=Cc1ccccc1Br	x	x	x	47	x
O=C(Nc1nc(-c2cccs2)cs1)c1ccco1	-4	0	-2	8	x
Cc1ccc(NC(=O)CSc2ncn[nH]2)c([N+](=O)[O-])c1	-3	x	-1	0	x
O=C1NC(=O)/C(=C/c2ccc(O)cc2)S1	33*	-11	28	90*	9%
O=C(Nc1nc2c(Cl)ccc(Cl)c2s1)C1CC1	0	5	1	9	x
Cn1nc(C(=O)Nc2ccc(S(=O)(=O)Nc3ncccn3)cc2)ccc1=O	-2	-3	-3	-6	x
O=c1c(Cl)c(Cl)cnn1Cc1nnc(-c2ccc(Cl)cc2)o1	x	-1	x	3	x
Nc1nc(N)nc(-c2ccc(Cl)cc2)n1	2	0	1	62*	7%
c1ccc(-c2nnc(-c3ccccc3)c(-c3c[nH]c4ccccc34)n2)cc1	2	-4	3	2	x
Cc1nc(SCC(=O)NCC2CCCO2)c2c3c(sc2n1)CCCC3 (configuration not stated)	0	x	-4	8	x
SMILES	STK33 inh	GSK3B inh	GSK3A inh	DYRK1A inh	ADP-Glo artifact
C/C(=C\c1ccc2c(c1)OCO2)C1Nc2cccc3cccc(c23)N1	-3	x	0	4	x
COc1ccc2nc(C)c3c(c2c1)OC(C(C)(Cl)Br)C3 (configuration not stated)	1	0	1	79*	10%
O=c1cc[nH]c2c1ccc1cccnc12	1	-12	x	81*	10%
O=C1c2ccccc2C(=O)c2[nH]cnc21	2	-5	2	56*	7%
O=C1NC(=O)C(c2ccccc2[N+](=O)[O-])=C1Nc1ccc(O)c(Cl)c1	14	x	x	87*	7%
O=c1[nH]c(/C=C2\C=Nc3ccccc32)c(O)n1Cc1ccccc1F	-2	0	-1	1	x
CCc1nc(Nc2cccc(O)c2)c2oc3ccccc3c2n1	5	-1	2	62*	10%
Cc1ccc(C(=O)Nc2ccnc(-c3cccnc3)n2)cc1	x	-3	2	60*	9%
O=C(/C=C/c1ccccc1)Nc1cccc(C(=O)NC2CC2)c1	x	x	x	63*	8%
O=C(CSc1ccc(F)cc1)NC(=O)NCc1ccccc1	0	4	-3	5	x
Oc1c(Cl)c(Cl)c2ncccc2c1Cl	x	x	x	55*	9%
CC(C)S(=O)(=O)C1=NSC2=NC(=O)/C(=C\c3ccc(-c4cccc(C(=O)O)c4)o3)C(=N)N21	x	x	x	65*	11%
